# Screening results deposited in PubChem BioAssay by several laboratories.
# Tn7 DDE FP: disrupts Tn7 cyclic peptide binding to fibrin D-Dimer-E complex. 0.13% of 370,000 active. AID 720508. FP displacement of FITC-Tn7 peptide from fibrin DD(E); 0% = median of compound wells per plate. inhibition, % at 8.3 µM. P02675;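 active means inhibition above the mean of compounds falling within the control limits plus 3 SD of them, cut at about 14% in these data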;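 further: 0% = plate median of compound wells and 100% = 10 µM Aha-Tn7 peptide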
# Target sequence (P02675 whole entry, looked up): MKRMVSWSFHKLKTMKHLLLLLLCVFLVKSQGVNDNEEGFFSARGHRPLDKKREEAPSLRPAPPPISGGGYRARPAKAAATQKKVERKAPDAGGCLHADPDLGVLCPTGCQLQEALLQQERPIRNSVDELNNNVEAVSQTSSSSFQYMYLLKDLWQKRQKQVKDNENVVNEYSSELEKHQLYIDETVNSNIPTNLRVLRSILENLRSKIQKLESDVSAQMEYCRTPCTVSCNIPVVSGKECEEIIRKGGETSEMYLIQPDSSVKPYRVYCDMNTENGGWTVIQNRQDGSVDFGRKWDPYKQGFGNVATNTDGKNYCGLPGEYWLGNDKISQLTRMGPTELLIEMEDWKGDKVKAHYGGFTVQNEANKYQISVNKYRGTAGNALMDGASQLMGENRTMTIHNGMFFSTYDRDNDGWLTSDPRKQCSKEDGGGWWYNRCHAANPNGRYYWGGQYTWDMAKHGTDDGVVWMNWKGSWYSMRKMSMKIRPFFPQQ
#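 Measure: % inhibition scaled between sample-field median and high-control FP; Test system: human fibrin DD(E); Quantity: 2 µM final DD(E) protein; Doses: one dose, 8.3 µM nominal; Schedule: compound with protein 10 min, then 3 h after probe, room temperature; Detection: fluorescence polarization; Medium: Tris buffer with calcium and detergent, pH 7.8.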
# Neddylation inh: blocks human cullin neddylation | P61081+Q13564 | TR-FRET cullin neddylation, biochemical | calls only at 25 µM | 0.58% of 360,000 active | AID 651699; in the data active means inhibition above about 36%
# Tn6 DDE FP: DD(E)-Tn6 binding inhibition, primary FP screen | 0.21% of 370,000 active | P02675 | Fibrin DD(E) TRITC-Tn6 fluorescence polarization displacement | AID 720509 | inhibition, % at 8.3 µM;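 active means inhibition above a per-campaign cutoff: mean of compounds within control limits plus 3 SD, cut at about 15% in these data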;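 further: 0% = median of all compound wells on the plate and 100% = blocking peptide control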
# KLK7 zymogen act: activates the human kallikrein-7 zymogen. P49862. purified proKLK7, EDANS-DABCYL substrate fluorescence; 100% is mature enzyme control, 0% vehicle. activation, % at 7 µM. 0.9% of 370,000 active. AID 652039;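 active means activation above the mean of all tested compounds plus 3 SD, computed per campaign excluding outliers beyond control limits, cut at about 13% in these data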
# SKN-1 block: inhibitors of C. elegans SKN-1; inhibition, % at 21.8 µM; C. elegans VP596 Pgst-4::GFP/RFP ratio, acrylamide-induced, 24 h; 0.49% of 360,000 active; AID 624304;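 active means interference check ratio from 0.5 to 1.5 plus GFP to RFP signal ratio inhibition reaching or exceeding a fixed threshold, cut at about 30% in these data, passing the limit was not always enough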
# MT1-MMP act inh: blocks activation of human MT1-MMP | HT1080 RFP-PRO-GFP cells, GFP/RFP ratio fluorescence, overnight; percent of plate control window, DMSO zero | GFP/RFP ratio change, % at 20 µM | 0.061% of 360,000 active | AID 651647;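 active means GFP/RFP ratio change of at least 30% with cell ATP level not reduced by more than half and red fluorescence within 50% of control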
#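 Assay system – RFP-PRO-GFP reporter HT1080 cells · Compound dosing – single dose of 20 µM compound, 1% DMSO final · Incubation – overnight compound exposure at 37 °C · Measure – GFP/RFP fluorescence ratio · Benchmarks – DMSO wells and RFP-L50D-GFP cells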
# Starred values were filed as active, the others as inactive; i = inactive; / = no result given; + = active, no number. Sampled rows, rich in hits. Any-hit rate of the full collection: about 2.2%.
SMILES,Tn7 DDE FP,Neddylation inh,Tn6 DDE FP,KLK7 zymogen act,SKN-1 block,MT1-MMP act inh
Cc1ccccc1N(CC(=O)NC1CCCC1)C(=O)C1(C)CC(=O)N=C2C=CC=CN21 (stereo unspecified),6,/,6,3,18,5
O=C(NC1CCCCC1)c1nn2c(C(F)(F)F)cc(-c3ccco3)nc2c1Br,5,i,6,0,-13,-9
C=C(C)CSc1cc(C)c(C#N)c2nc3ccccc3n12,-2,/,-2,-5,16,-7
CCN(CC)CCOC(=O)c1ccc(NC(=O)CCCN2C(=O)/C(=C\c3cccs3)SC2=S)cc1,-1,i,-10,-2,39*,0
CCCCCCC(=O)NC1CCCCN(Cc2ccc(Cl)cc2)C1=O (stereo unspecified),-4,/,5,0,/,/
Fc1ccc(CNc2nc(-c3cccnc3)nc3ccccc23)cc1,1,i,-1,0,31,-7
Cc1cccc(/C=C/C(=O)c2ccc(NC3=NCCCS3)cc2)c1,1,i,2,-2,60*,-10
Cc1ccc(NC2=NCC(=O)N2C2CCCC2)c(C)c1,-9,i,0,1,-30,0
CCOC(=O)c1c(C)[nH]c(C(=O)OCC(=O)N2CCN(S(=O)(=O)c3ccccc3)CC2)c1C,-7,i,5,0,42*,-3
CCOC(=O)c1cnn(-c2ncnc3sc(CC)cc23)c1N,12,i,11,0,5,-1
COc1ccc(CCNC(=S)NCCc2ccc(OC)c(OC)c2)cc1OC,-8,i,5,0,-3,4
FC(F)(F)c1cc(CCN2C(=S)NC[C@@H]2Cc2ccccc2)cc(C(F)(F)F)c1,3,i,4,0,0,1
C=CCNC(=S)/N=c1/ccccn1C,-1,i,-1,1,-17,4
CCOCCCn1c(=N)c(C(=O)NCc2ccc3c(c2)OCO3)cc2c(=O)n3ccccc3nc21,-2,/,3,0,/,/
Clc1ccc(-n2nnc(-c3nccs3)n2)cc1Cl,-4,i,-7,0,61*,2
Cc1cccc(CN2C(=O)N/C(=C/c3ccc(C)s3)C2=O)c1,1,i,-1,0,13,-10
CCc1cc(=O)oc2cc(OCC(=O)N3CCC(C(=O)O)CC3)ccc12,7,i,-8,1,2,-1
O=C(c1ccc(C(F)(F)F)cc1)N1CCCCC1,-3,i,-1,0,28,-4
CCOC(=O)Cc1cc(=O)n2[nH]c(C)c(-c3ccc(OC)cc3)c2n1,-8,+,-7,-2,9,8
Nc1ccc(CSc2ccc(Cl)cc2)c(Cl)c1,5,i,0,0,45*,4
Cn1c2ccccc2c2cc(/C=N/NC(=O)c3ccc(O)cc3O)ccc21,/,+,/,/,17,1
O=C(c1ccc(=O)oc1)N1CCOCC1,1,i,2,0,9,1
Clc1ccc(SCc2cc(-c3ccc(Cl)cc3)on2)cc1,-6,i,-2,0,53*,-2
Cn1c2ccccc2c2cc(/C=C(\NC(=O)c3ccccc3)C(=O)O)ccc21,1,i,-5,0,-5,5
CCSc1nc2c(c(=O)[nH]1)C(c1ccccn1)C1=C(CC(C)(C)CC1=O)N2 (stereo unspecified),0,/,-2,32*,-7,1
SMILES,Tn7 DDE FP,Neddylation inh,Tn6 DDE FP,KLK7 zymogen act,SKN-1 block,MT1-MMP act inh
S=C(NCCCN1CCOCC1)N1CCN(c2cccc(Cl)c2)CC1,-2,i,8,0,13,2
C=CCN1C(=O)CN=C1Nc1ccccc1,1,i,2,-1,3,-2
COCCNC(=O)CSc1nc(-c2ccc(OC)c(OC)c2)cc(C(F)(F)F)n1,-2,+,4,4,20,1
O=C(c1cccc(Cl)c1)N1CCN(c2ccc(N3CCOCC3)nn2)CC1,-5,+,-8,3,14,1
COC1=C/C(=C/c2c(O)c(C#N)c3ccccn23)C=CC1=O,7,+,-2,-2,-10,-19
CC1CCc2sc(NC(=O)c3ccc(N4C(=O)CCC4=O)cc3)c(C(N)=O)c2C1 (stereo unspecified),-5,+,1,1,5,4
COc1cc(N/N=C/c2ccc(N(C)C)cc2)ncn1,-7,+,-2,-4,4,2
NS(=O)(=O)c1ccc(CNC(=O)c2cc(=O)c3ccccc3o2)cc1,-5,i,-7,1,-6,-2
Cc1c(Cl)cccc1NC(=O)CC1NCCNC1=O (stereo unspecified),-7,i,0,0,38*,-3
O=C(c1ccc(Cl)cc1Cl)N1CCN(c2ccc(N3CCOCC3)nn2)CC1,6,+,8,7,0,-1
COc1ccc(/C=C2\CCCC3C2=NN(C(=O)CSc2n[nH]c(N)n2)C3c2ccc(OC)cc2)cc1 (stereo unspecified),-2,+,-6,0,2,1
CN(C)CCNC(=O)C(=O)Nc1ccc2c(c1)N(S(=O)(=O)c1cccs1)CCC2,4,i,-2,0,8,-5
CCOC(=O)c1nn(-c2ccc3c(c2)OCO3)cc1O,2,/,6,32*,-7,3
Clc1ccc(-c2nnc(-c3ccccc3)o2)c(Cl)c1,0,i,0,0,69*,1
O=C1CCCc2c1[nH]c1ccccc21,-1,i,2,0,-4,6
CNC(=O)COC(=O)c1ccc([N+](=O)[O-])cc1Cl,-4,i,2,1,11,2
COc1ccc(C(C(=O)NC2CCCCC2)N(Cc2cccs2)C(=O)Cc2c[nH]c3ccccc23)cc1 (stereo unspecified),3,i,5,0,39*,-8
C=CCNC(=O)CSc1nc2sc3c(c2c(=O)n1CCC)CCC3,-2,i,-9,0,0,4
O=C1CCCc2c1cc(C(=O)O)c(=O)n2-c1ccccc1,-5,i,-8,-1,4,-1
Cc1cccc(S(=O)(=O)c2c(N)n(/N=C/c3ccco3)c3nc4ccccc4nc23)c1,-4,/,-3,1,18,-1
C#CCN1C(=O)S/C(=C/C=C/c2ccc(N(C)C)cc2)C1=O,-5,i,-1,0,47*,0
O=C(O)c1ccc(-c2ccc(-c3ccccc3)cc2)s1,/,+,/,/,-2,-3
Brc1ccc(CNc2ccc3ncccc3c2)cc1,-2,+,-6,-4,22,-3
CCOC(=O)c1ccc(N=Nc2c(C)c(C#N)c(O)[nH]c2=O)cc1,6,i,-4,0,41*,1
O=C(CCCCn1ccc(=O)[nH]c1=O)Nc1ccc(O)c(C(=O)O)c1,-16,+,0,0,6,2
